Measurements as given in PubChem BioAssay AID602227 (Southern Research Specialized Biocontainment Screening …, 2012).
The source made the active and inactive calls.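 Rule for the calls: active = viability below 80% at one or more tested concentrations, flagged as toxic; inconclusive = replicate runs disagree on whether the viability criterion is met; inactive = viability at or above 80% at every dose.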

How the values were obtained:
[1] = Vero E6 cell cytotoxicity, dose response, cytotoxicity control for PfM17LAP inhibitor project, set 2 (AID 602227); conditions: Vero E6 viability, CellTiter-Glo luminescence, 72 h; at 50 µM (top of the series)
Procedure, shortened: (§1)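 Controls: DMSO vehicle-treated cells as reference for full viability | Test system: Vero E6 cells (African green monkey kidney), viability assay | Medium: E-MEM plus 10% FBS | Compound dosing: 10 doses, 2-fold steps | Schedule: 72 h at 37 °C | Measured by: CellTiter-Glo luminescence as viable cell measure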

[2] = system: Vero E6 viability, CellTiter-Glo luminescence, 72 h; assay: as above
Procedure, shortened: as §1

SMILES	viability [1]	CC50 [2] [µM]
COC(=O)Cc1ccc(OCCN(C)C)cc1	94.5% (inactive)	–
CCC(C)Oc1ccc(CC(=O)OC)cc1 (configuration not stated)	102% (inactive)	–
CC(C)(C(=O)NO)c1ccccc1	102% (inactive)	–
Cc1ccc(CC(=O)NO)cc1	102% (inactive)	–
CCOc1ccc(CC(=O)NO)cc1	98.9% (inactive)	–
CCCOc1ccc(CC(=O)OC)cc1	94.9% (inactive)	–
CCCCc1ccc(CC(=O)NO)cc1	–	34.7
CN(O)C(=O)Cc1ccc(OCc2ccccc2)cc1	–	24.8
COc1ccc(CC(=O)NO)cc1	95.7% (inactive)	–
O=C(Cc1ccc(Oc2ccccc2)cc1)NO	–	32.4
CCCCOc1ccc(CC(=O)N(C)O)cc1	–	27.2
CCCCOc1ccc(CCC(=O)NO)cc1	–	29.1
CCCCOc1ccc(CC(=O)O)cc1	88.7% (inactive)	–
CCCCCCCCCC(=O)NO	–	25.2
CCCCOc1ccc(CNc2c(N(O)Cc3ccccc3)c(=O)c2=O)cc1	92.8% (inactive)	–
CCCCOc1ccc(CNc2c(N(C)O)c(=O)c2=O)cc1	90% (inactive)	–
COC(=O)Cc1ccc(OCC(C)C)cc1	101% (inactive)	–
